Data from ChEMBL document CHEMBL5303300, “EUbOPEN Chemogenomics Library - Multiplex” (2023).
Where “and” joins values, the source holds several entries; their conditions need not be identical. Equal values may be shown once.

What was measured:
U2OS = assay: Multiplex assay against U2OS; type: toxicity, cell-based; details: human, number of replicates 2
Summary of the method: (§1)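 Live cells were stained at seeding with Hoechst33342, BioTracker Green Microtubule Cytoskeleton Dye, MitoTracker Red and Annexin V Alexa Fluor 680, then imaged on a CQ1 microscope at 37°C and 5% CO2 after compound addition. CellPathfinder machine-learning gating split cells into Hoechst high-intensity objects or normal cells. Normal cells were split into healthy, pyknosed or fragmented nuclei, and pyknosed cells into mitotic or apoptotic. Tubulin, mitochondrial-mass and membrane-permeability phenotypes are per cents of healthy-nucleus cells.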

Fibroblast = assay: Multiplex assay against human fibroblast; type: toxicity, cell-based; details: number of replicates 2; summary of the method: as §1
[1] = 24 h, 10 µM, compound concentration 10 uM
[2] = 48 h, 1 µM, compound concentration 1 uM
[3] = 48 h, 10 µM, compound concentration 10 uM
[4] = 12 h, 1 µM, compound concentration 1 uM
[5] = 12 h, 10 µM, compound concentration 10 uM
[6] = 24 h, 1 µM, compound concentration 1 uM

SMILES: CC(=O)N(CCN(C)C)c1ccc(N/C(=C2\C(=O)Nc3cc(Cl)ccc32)c2ccccc2)cn1
- Population Apoptotic (%) (U2OS; [1]): 93% and 88%
- Population Fragmented Nuclei (%) (U2OS; [1]): 10% and 16%
- Population Healthy Nuclei (%) (U2OS; [1]): 31% and 23%
- Population Hoechst High Intensity Objects (%) (U2OS; [1]): 3% and 4%
- Population Membrane Permeable-Phenotype (%) (U2OS; [1]): 61% and 50%
- Population Mitochondria Different-Phenotype (%) (U2OS; [1]): 76% and 90%
- Population Mitotic Cells (%) (U2OS; [1]): 6% and 11%
- Population Normal (%) (U2OS; [1]): 96% and 95%
- Population Pyknosed Nuclei (%) (U2OS; [1]): 57% and 60%
- Population Tubulin-Different-Phenotype (%) (U2OS; [1]): 87% and 90%
- Population Apoptotic (%) (U2OS; [2]): 82% and 88%
- Population Fragmented Nuclei (%) (U2OS; [2]): 3% and 13%
- Population Healthy Nuclei (%) (U2OS; [2]): 86% and 66%
- Population Hoechst High Intensity Objects (%) (U2OS; [2]): 0%
- Population Membrane Permeable-Phenotype (%) (U2OS; [2]): 2% and 10%
- Population Mitochondria Different-Phenotype (%) (U2OS; [2]): 1% and 5%
- Population Mitotic Cells (%) (U2OS; [2]): 18% and 11%
- Population Normal (%) (U2OS; [2]): 99% and 100%
- Population Pyknosed Nuclei (%) (U2OS; [2]): 9% and 19%
- Population Tubulin-Different-Phenotype (%) (U2OS; [2]): 67% and 47%
- Population Apoptotic (%) (U2OS; [3]): 92% and 100%
- Population Fragmented Nuclei (%) (U2OS; [3]): 26% and 38%
- Population Healthy Nuclei (%) (U2OS; [3]): 11% and 2%
- Population Hoechst High Intensity Objects (%) (U2OS; [3]): 3% and 2%
- Population Membrane Permeable-Phenotype (%) (U2OS; [3]): 52% and 100%
- Population Mitochondria Different-Phenotype (%) (U2OS; [3]): 48% and 100%
- Population Mitotic Cells (%) (U2OS; [3]): 7% and 0%
- Population Normal (%) (U2OS; [3]): 96% and 98%
- Population Pyknosed Nuclei (%) (U2OS; [3]): 61% and 59%
- Population Tubulin-Different-Phenotype (%) (U2OS; [3]): 100%
- Population Apoptotic (%) (Fibroblast; [4]): 45% and 32%
- Population Fragmented Nuclei (%) (Fibroblast; [4]): 15% and 19%
- Population Healthy Nuclei (%) (Fibroblast; [4]): 54% and 64%
- Population Hoechst High Intensity Objects (%) (Fibroblast; [4]): 0%
- Population Membrane Permeable-Phenotype (%) (Fibroblast; [4]): 13% and 3%
- Population Mitochondria Different-Phenotype (%) (Fibroblast; [4]): 2% and 4%
- Population Mitotic Cells (%) (Fibroblast; [4]): 54% and 67%
- Population Normal (%) (Fibroblast; [4]): 100%
- Population Pyknosed Nuclei (%) (Fibroblast; [4]): 30% and 16%
- Population Tubulin-Different-Phenotype (%) (Fibroblast; [4]): 26% and 21%
- Total Cell Count (Fibroblast; [4]): 176 and 230
- Population Apoptotic (%) (Fibroblast; [5]): 60% and 50%
- Population Fragmented Nuclei (%) (Fibroblast; [5]): 15% and 20%
- Population Healthy Nuclei (%) (Fibroblast; [5]): 50% and 56%
- Population Hoechst High Intensity Objects (%) (Fibroblast; [5]): 0%
- Population Membrane Permeable-Phenotype (%) (Fibroblast; [5]): 6% and 10%
- Population Mitochondria Different-Phenotype (%) (Fibroblast; [5]): 35% and 27%
- Population Mitotic Cells (%) (Fibroblast; [5]): 39% and 50%
- Population Normal (%) (Fibroblast; [5]): 100% and 99%
- Population Pyknosed Nuclei (%) (Fibroblast; [5]): 33% and 22%
- Population Tubulin-Different-Phenotype (%) (Fibroblast; [5]): 88% and 81%
- Total Cell Count (Fibroblast; [5]): 151 and 211
- Population Apoptotic (%) (Fibroblast; [6]): 60% and 63%
- Population Fragmented Nuclei (%) (Fibroblast; [6]): 17% and 22%
- Population Healthy Nuclei (%) (Fibroblast; [6]): 56% and 62%
- Population Hoechst High Intensity Objects (%) (Fibroblast; [6]): 0%
- Population Membrane Permeable-Phenotype (%) (Fibroblast; [6]): 7%
- Population Mitochondria Different-Phenotype (%) (Fibroblast; [6]): 1% and 4%
- Population Mitotic Cells (%) (Fibroblast; [6]): 39% and 36%
- Population Normal (%) (Fibroblast; [6]): 99%
- Population Pyknosed Nuclei (%) (Fibroblast; [6]): 26% and 15%
- Population Tubulin-Different-Phenotype (%) (Fibroblast; [6]): 25% and 24%
- Total Cell Count (Fibroblast; [6]): 176 and 221
- Population Apoptotic (%) (Fibroblast; [1]): 81% and 82%
- Population Fragmented Nuclei (%) (Fibroblast; [1]): 17% and 15%
- Population Healthy Nuclei (%) (Fibroblast; [1]): 41% and 46%
- Population Hoechst High Intensity Objects (%) (Fibroblast; [1]): 2% and 0%
- Population Membrane Permeable-Phenotype (%) (Fibroblast; [1]): 8% and 3%
- Population Mitochondria Different-Phenotype (%) (Fibroblast; [1]): 63% and 70%
- Population Mitotic Cells (%) (Fibroblast; [1]): 18% and 17%
- Population Normal (%) (Fibroblast; [1]): 97% and 100%
- Population Pyknosed Nuclei (%) (Fibroblast; [1]): 41% and 37%
- Population Tubulin-Different-Phenotype (%) (Fibroblast; [1]): 90% and 83%
- Total Cell Count (Fibroblast; [1]): 149 and 170
- Population Apoptotic (%) (Fibroblast; [2]): 80% and 68%
- Population Fragmented Nuclei (%) (Fibroblast; [2]): 19% and 25%
- Population Healthy Nuclei (%) (Fibroblast; [2]): 59% and 61%
- Population Hoechst High Intensity Objects (%) (Fibroblast; [2]): 0%
- Population Membrane Permeable-Phenotype (%) (Fibroblast; [2]): 9% and 7%
- Population Mitochondria Different-Phenotype (%) (Fibroblast; [2]): 2% and 5%
- Population Mitotic Cells (%) (Fibroblast; [2]): 20% and 31%
- Population Normal (%) (Fibroblast; [2]): 99% and 100%
- Population Pyknosed Nuclei (%) (Fibroblast; [2]): 21% and 13%
- Population Tubulin-Different-Phenotype (%) (Fibroblast; [2]): 36% and 29%
- Total Cell Count (Fibroblast; [2]): 167 and 217
- Population Apoptotic (%) (Fibroblast; [3]): 94% and 95%
- Population Fragmented Nuclei (%) (Fibroblast; [3]): 25% and 23%
- Population Healthy Nuclei (%) (Fibroblast; [3]): 25% and 17%
- Population Hoechst High Intensity Objects (%) (Fibroblast; [3]): 0%
- Population Membrane Permeable-Phenotype (%) (Fibroblast; [3]): 15% and 6%
- Population Mitochondria Different-Phenotype (%) (Fibroblast; [3]): 48% and 43%
- Population Mitotic Cells (%) (Fibroblast; [3]): 5% and 4%
- Population Normal (%) (Fibroblast; [3]): 99% and 100%
- Population Pyknosed Nuclei (%) (Fibroblast; [3]): 48% and 58%
- Population Tubulin-Different-Phenotype (%) (Fibroblast; [3]): 89% and 81%
- Total Cell Count (Fibroblast; [3]): 152 and 178
